In ChEMBL document CHEMBL1123531, “1,2-bis(arylsulfonyl)hydrazines. 2. The influence of arylsulfonyl and aralkylsulfonyl substituents on antitumor and alkylating activity” (1986):
“And” between values parts separate entries of the source, which are not always exact repeats. Identical values can stand only once.

What was measured:
Mus musculus [1] = organism: Mus musculus; experiment: Compound was evaluated for the antineoplastic activity against L1210 leukemia in mice.; assay type: functional
Method in brief: (§1)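 CDF1 mice, 10^5 L1210 ascites cells implanted ip (from 7-day donor tumors, saline-diluted). Dosed ip once daily for 6 days from 24 h post-implant, 50-150 mg/kg, as Tween 80/saline suspension. Five mice per group, vehicle-treated controls. Read-out: % T/C, mean survival of treated/control ×100.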

Mus musculus [2] = experiment: Compound was evaluated for the antitumor activity as average change in body weight against L1210 leukemia in mice at 100 mg/kg dose; assay type: functional
Method in brief: (§2)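 CDF1 mice carrying ip L1210 ascites (10^5 cells), dosed ip daily for 6 consecutive days starting 24 h after implant, in Tween 80/isotonic saline suspension. Five mice per group. Toxicity taken as mean percent body weight change from start to end of therapy.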

Mus musculus [3] = experiment: Compound was evaluated for the antitumor activity as average change in body weight against L1210 leukemia in mice at 150 mg/kg dose; assay type: functional; method in brief: as §2
Mus musculus [4] = experiment: Compound was evaluated for the antitumor activity as average change in body weight against L1210 leukemia in mice at 50 mg/kg dose; assay type: functional; method in brief: as §2
[5] = Compound was evaluated for relative alkylating activity
Mus musculus [6] = experiment: (§3) Compound was evaluated for the antitumor activity against L1210 leukemia in mice at 100 mg/kg dose; assay type: functional; method in brief: as §1
Mus musculus [7] = experiment: Compound was evaluated for the antitumor activity against L1210 leukemia in mice at 50 mg/kg dose; assay type: functional
Method in brief: (§4)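 L1210 ascites leukemia serially passaged in CDF1 mice; 10^5 cells implanted ip. Compounds homogenized in drops of 20% aqueous Tween 80, brought to volume with isotonic saline, given ip as fine suspensions once daily for 6 consecutive days starting 24 h after implantation. Five mice per group; vehicle controls. Endpoint: % T/C = mean survival treated/control × 100; body-weight change tracked toxicity.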

Mus musculus [8] = experiment: Compound was evaluated for the antitumor activity against L1210 leukemia in mice at 150 mg/kg dose; assay type: functional; method in brief: as §4
Mus musculus [9] = experiment: Compound was evaluated for the antitumor activity as average change in body weight against L1210 leukemia in mice 100 mg/kg dose; assay type: functional; method in brief: as §2
Mus musculus [10] = experiment: Compound was evaluated for the antitumor activity as average change in body weight against L1210 leukemia in mice 150 mg/kg dose; assay type: functional; method in brief: as §2
Mus musculus [11] = experiment: as §3; assay type: functional; method in brief: as §4; remark: listed apart in the source

| Compound | Max T/C (Mus musculus [1]) [%] | Average change in weight (Mus musculus [2]) [%] | Average change in weight (Mus musculus [3]) [%] | Average change in weight (Mus musculus [4]) [%] | Relative activity [5] | T/C (Mus musculus [7]) [%] | other results |
| --- | --- | --- | --- | --- | --- | --- | --- |
| COc1ccc(S(=O)(=O)N(C)NS(=O)(=O)c2ccc(C)cc2)cc1 | 113 | 14.8 | 9.8 | 12.6 | 85 |  |  |
| CN(NC(=O)c1ccccc1)C(=O)c1ccccc1 | 97 |  |  |  | 10 |  |  |
| O=S(=O)(NNS(=O)(=O)c1ccccc1)c1ccccc1 |  |  |  |  | 0 |  |  |
| CN(NS(=O)(=O)c1ccc(Cl)cc1)S(=O)(=O)c1ccc(Cl)cc1 |  |  |  |  | 190 |  |  |
| Cc1ccc(S(=O)(=O)NN(C)S(=O)(=O)c2ccc(C)cc2)cc1 |  |  |  |  | 100 |  |  |
| Cc1ccc(S(=O)(=O)N(C)NS(=O)(=O)Cc2ccccc2)cc1 |  |  |  |  | 136 |  |  |
| COc1ccc(S(=O)(=O)NN(C)S(=O)(=O)c2ccc(C)cc2)cc1 | 162 | 7.8 | 2.9 | 7.7 | 91 | 116 | T/C (Mus musculus [6]): 162%; Average survival time (Mus musculus [7]; 50 mg/kg): 15 days and 13.2 days; T/C (Mus musculus [8]): 143% |
| Cc1ccc(S(=O)(=O)N(C)NS(=O)(=O)c2ccccc2)cc1 | 162 |  |  | 2 | 112 | 162 | Average survival time (Mus musculus [7]): 15 days; Average change in weight (Mus musculus [9]): 5.4%; Average change in weight (Mus musculus [10]): -1.7% |
| Cc1ccc(S(=O)(=O)NN(C)S(=O)(=O)c2ccc(Cl)cc2)cc1 | 141 | 5.5 | -4.6 | 5.1 | 163 |  | Average survival time (Mus musculus [11]): 13 days; Average survival time (Mus musculus [8]): 10 days |
| Cc1ccc(S(=O)(=O)N(C)NS(=O)(=O)c2ccc(Cl)cc2)cc1 | 188 | 10 | 6 | 3.7 | 126 | 188 | T/C (Mus musculus [8]): 121% |
